These results are taken from ChEMBL document CHEMBL3526126, “Amide hydrolysis of a novel chemical series of microsomal prostaglandin E synthase-1 inhibitors induces kidney toxicity in the rat” (Drug Metab Dispos, 2013).

Usually Cmax stands for the maximum level reached in the sampled fluid or tissue. The AUC is the area under the concentration-time curve, a measure of exposure. Higher therefore signals high exposure. Usually AUC(0-t) stands for the area under the concentration-time curve up to a stated or last time point. The low end stands for less exposure, the high end for more exposure.

The structures appear in SMILES notation.

Data set [1] concerns Rattus norvegicus. The data set is described as follows: Toxicity in Wistar Hannover rat kidney assessed as increase in organ weight at 1000 umol/kg, po qd administered for 7 days measured on day 7 by necroscopic analysis. Type of data set: organism-based. The note with it: in vivo, 168 h.
For data set [2], the system named is Rattus norvegicus. Nature of the data set: Toxicity in Wistar Hannover rat kidney assessed as presence of dilated tubules with cellular remnants within lumen at 1000 umol/kg, po qd administered for 7 days measured on day 7 by necroscopic analysis. The data set is classed as organism-based. The following applies: in vivo, 168 h.
Data set [3] can be described thus: Drug metabolism in Sprague-Dawley rat hepatocytes assessed as formation of 4-(phenylethynyl)benzoic acid metabolite hyd at 1 to 10 uM by radio monitoring method. Type of data set: ADME, cell-based, Hepatocyte. In outline:
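Hepatocytes at 1 × 10^6 cells/ml in William's medium were incubated at 37°C with gentle shaking under 5% CO2, with substrate at […]. Separation was on an Atlantis T3 column (100 × 4.6 mm) at 1 ml/min, split 1:20 to the ion source and a flow scintillation monitor. Scintillation cocktail was added at 4 ml/min through a 0.5 ml flow cell.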

Data set [4] concerns Rattus norvegicus. Nature of the data set: Drug metabolism in Wistar Hannover rat assessed as formation of mono-oxidized metabolite +16 in plasma at 500 umol/kg, po qd administered for 7 days measured on day 7 by LC-MS analysis. The data set is classed as ADME, organism-based. The following applies: in vivo, 168 h.
Data set [5] deals with Rattus norvegicus. The data set is described as follows: Drug metabolism in Wistar Hannover rat assessed as formation of 4-(phenylethynyl)benzoic acid conjugated with mono-oxidized and sulfate conjugated matabolite in plasma at 500 umol/kg, po qd administered for 7 days measured on day 7 by LC-MS analysis. Type of data set: ADME, organism-based. The note with it: in vivo, 168 h.

Data set [6] can be described thus: Drug metabolism in Beagle dog hepatocytes assessed as amide hydrolysis at 1 to 10 uM by LC-MS analysis. Type of data set: ADME, cell-based, Canis lupus familiaris, Hepatocyte. In outline: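 Cryopreserved male Beagle dog hepatocytes at 1 × 10^6 cells/ml in William's medium, shaken gently at 37°C under 5% CO2. Substrate was tested at two concentrations (1 and 10). Metabolites, including amide-hydrolysis products, were analysed by LC-MS.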

Data set [7] in a line: Cmax in Sprague-Dawley rat at 1000 umol/kg, po qd administered for 7 days measured on day 7. The data set is classed as ADME, organism-based. The arrangement: dose 1000 umol/kg, route oral. The note with it: in vivo. The procedure, abridged: (§1)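 Toxicity study 2: 2 female satellite rats per dose group. Dosing was once daily by oral gavage (10 ml/kg) for 7 days. Tail-vein EDTA blood was taken at 2, 4, 6, 7 and 24 h on day 1 and on day 7, then chilled and centrifuged to plasma. Parent and M1 were quantified by LC-MS/MS, with M1 measured in negative electrospray mode.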

Data set [8] in a line: AUC (0 to 24 hrs) in Sprague-Dawley rat at 1000 umol/kg, po qd administered for 7 days measured on day 7. The arrangement: time < 24 hr, dose 1000 umol/kg, route oral. The data set is classed as ADME, organism-based. The following applies: plasma. The procedure, abridged:
as §1

Data set [9] is described as follows: Cmax in male Wistar Hannover rat at 500 umol/kg, po qd measured on day 1. The note with it: in vivo.
Data set [10] in a line: Cmax in female Wistar Hannover rat at 1000 umol/kg, po qd measured on day 1. The note with it: in vivo.
A short description of data set [11]: AUC (0 to 24 hrs) in male Wistar Hannover rat at 500 umol/kg, po qd measured on day 1. The note with it: plasma.
A short description of data set [12]: AUC (0 to 24 hrs) in female Wistar Hannover rat at 500 umol/kg, po qd measured on day 1. The following applies: plasma.

`NS(=O)(=O)c1ccccc1S(=O)(=O)NC(=O)c1ccc(C#Cc2ccccc2)cc1`: the Activity entry in [1] and in data set [2] was “Toxic” throughout. For the same compound, the Drug metabolism entry is reported as “metabolite_detected” in data set [3], “metabolite_detected” in [4], “metabolite_detected” in data set [5] and “metabolite_not_detected” in data set [6]. Besides, the Cmax turned out to be 95 µM in data set [7], 73 µM in data set [9] and 75 µM in [10]. This compound displayed an AUC at 24 h in [8] of 990 µM·h. Besides, the values for the exposure AUC(0-t) at 24 h in [11] and in [12] were 840 µM·h and 450 µM·h, respectively.
